Active and inactive are the calls of the source. No cut-off for these calls is given here.
Tested on: not listed separately
Experiment: Inhibition of Plasmodium falciparum falcipain-2 peptidolytic activity using Z-Phe-Arg-AMC as substrate measured over 30 mins by spectrofluorimetric analysis
In short: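 Recombinant falcipain-2 at 20 nM in 100 mM sodium acetate, 10 mM DTT, 10% glycerol, pH 5.5, with 50 µM Z-Phe-Arg-AMC and varying inhibitor concentrations. AMC release followed continuously (ex 355/em 460 nm) over 30 min at 23 ± 2 °C. IC50 from percent activity versus inhibitor concentration fitted to four-parameter logistic; at least three independent experiments.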

Q: For CCc1ccc(C(=O)Nc2ccc(S(=O)(=O)O)c3cc(S(=O)(=O)O)cc(S(=O)(=O)O)c23)cc1NC(=O)c1cccc(NC(=O)Nc2cccc(C(=O)Nc3cc(C(=O)Nc4ccc(S(=O)(=O)O)c5cc(S(=O)(=O)O)cc(S(=O)(=O)O)c45)ccc3CC)c2)c1, which IC50 is on record?
A: 80 nM

Q: For COc1ccc(C(=O)Nc2ccc(S(=O)(=O)O)c3cc(S(=O)(=O)O)cc(S(=O)(=O)O)c23)cc1NC(=O)c1cccc(NC(=O)Nc2cccc(C(=O)Nc3cc(C(=O)Nc4ccc(S(=O)(=O)O)c5cc(S(=O)(=O)O)cc(S(=O)(=O)O)c45)ccc3OC)c2)c1, which IC50 is on record?
A: 67 nM

Q: For O=C(Nc1cccc(C(=O)Nc2ccc(S(=O)(=O)O)cc2S(=O)(=O)O)c1)Nc1cccc(C(=O)Nc2ccc(S(=O)(=O)O)cc2S(=O)(=O)O)c1, which IC50 is on record?
A: 98 nM

Q: Which IC50 does the source give for O=C(Nc1cccc(C(=O)Nc2cc(C(=O)Nc3ccc(S(=O)(=O)O)c4cc(S(=O)(=O)O)cc(S(=O)(=O)O)c34)ccc2F)c1)Nc1cccc(C(=O)Nc2cc(C(=O)Nc3ccc(S(=O)(=O)O)c4cc(S(=O)(=O)O)cc(S(=O)(=O)O)c34)ccc2F)c1 here?
A: 42 nM

Q: With O=C(Nc1cccc(C(=O)Nc2ccc(S(=O)(=O)O)c3cc(S(=O)(=O)O)cc(S(=O)(=O)O)c23)c1)Nc1cccc(C(=O)Nc2ccc(S(=O)(=O)O)c3cc(S(=O)(=O)O)cc(S(=O)(=O)O)c23)c1 as the compound, how does the IC50 read?
A: 167 nM

Q: Which IC50 does the source give for COCc1ccc(C(=O)Nc2ccc(S(=O)(=O)O)c3cc(S(=O)(=O)O)cc(S(=O)(=O)O)c23)cc1NC(=O)c1cccc(NC(=O)Nc2cccc(C(=O)Nc3cc(C(=O)Nc4ccc(S(=O)(=O)O)c5cc(S(=O)(=O)O)cc(S(=O)(=O)O)c45)ccc3COC)c2)c1 here?
A: 60 nM

Q: With O=C(Nc1cccc(C(=O)Nc2cccc(C(=O)Nc3ccc(S(=O)(=O)O)c4cc(S(=O)(=O)O)cc(S(=O)(=O)O)c34)c2)c1)Nc1cccc(C(=O)Nc2cccc(C(=O)Nc3ccc(S(=O)(=O)O)c4cc(S(=O)(=O)O)cc(S(=O)(=O)O)c34)c2)c1 as the compound, how does the IC50 read?
A: 36 nM

Q: For CC1=CCC(C(=O)/N=C2\CC=C(S(=O)(=O)O)c3cc(S(=O)(=O)O)cc(S(=O)(=O)O)c32)=C/C1=N/C(=O)C1=CC=C/C(=N\C(=O)/N=C2\C=CC=C(C(=O)/N=C3/CC(C(=O)/N=C4\CC=C(S(=O)(=O)O)c5cc(S(=O)(=O)O)cc(S(=O)(=O)O)c54)=CC=C3C)C2)C1, which IC50 is on record?
A: 95 nM

Q: For O=C(Nc1cccc(C(=O)Nc2cc(C(=O)Nc3ccc(S(=O)(=O)O)c4cc(S(=O)(=O)O)cc(S(=O)(=O)O)c34)ccc2-c2ccccc2)c1)Nc1cccc(C(=O)Nc2cc(C(=O)Nc3ccc(S(=O)(=O)O)c4cc(S(=O)(=O)O)cc(S(=O)(=O)O)c34)ccc2-c2ccccc2)c1, which IC50 is on record?
A: 62 nM

Q: Which IC50 does the source give for CC(C)c1ccc(C(=O)Nc2ccc(S(=O)(=O)O)c3cc(S(=O)(=O)O)cc(S(=O)(=O)O)c23)cc1NC(=O)c1cccc(NC(=O)Nc2cccc(C(=O)Nc3cc(C(=O)Nc4ccc(S(=O)(=O)O)c5cc(S(=O)(=O)O)cc(S(=O)(=O)O)c45)ccc3C(C)C)c2)c1 here?
A: 111 nM

Q: Which IC50 does the source give for O=C(Nc1cccc(C(=O)Nc2cc(C(=O)Nc3ccc(S(=O)(=O)O)c4cc(S(=O)(=O)O)cc(S(=O)(=O)O)c34)ccc2Cl)c1)Nc1cccc(C(=O)Nc2cc(C(=O)Nc3ccc(S(=O)(=O)O)c4cc(S(=O)(=O)O)cc(S(=O)(=O)O)c34)ccc2Cl)c1 here?
A: 78 nM

Tested on: Plasmodium falciparum
Experiment: Inhibition of Plasmodium falciparum falcipain-2 hemoglobinase activity at 200 nM after 90 mins by Coomassie Blue R-250 staining-based densitometric analysis
In short: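 Human hemoglobin 0.1 mg/ml digested by 20 nM recombinant falcipain-2 in 100 mM sodium acetate, 10 mM DTT, 10% glycerol, pH 5.5, with or without compound, 37 °C for 90 min. Quenched with denaturing SDS sample buffer, products run on 15% SDS-PAGE, Coomassie-stained, and remaining hemoglobin quantified by densitometry.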

Q: With CC1=CCC(C(=O)/N=C2\CC=C(S(=O)(=O)O)c3cc(S(=O)(=O)O)cc(S(=O)(=O)O)c32)=C/C1=N/C(=O)C1=CC=C/C(=N\C(=O)/N=C2\C=CC=C(C(=O)/N=C3/CC(C(=O)/N=C4\CC=C(S(=O)(=O)O)c5cc(S(=O)(=O)O)cc(S(=O)(=O)O)c54)=CC=C3C)C2)C1 as the compound, how does the inhibition read?
A: Active

Tested on: Plasmodium falciparum
Experiment: Binding affinity to Plasmodium falciparum falcipain-2 at 1:1 compound to protein molar ratio by isothermal titration assay
In short: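 Recombinant mature falcipain-2 domain (241 aa, E. coli-expressed, Ni-column purified, refolded), 5 µM in 100 mM sodium acetate pH 5.5, 5% glycerol, 10 mM DTT; suramin added stepwise from stock in same buffer. Intrinsic tryptophan fluorescence read at ex 295/em 340 nm; maximum dilution 10%, with fluorescence and protein concentration corrected. Stoichiometry taken from inflection of first-derivative titration curve.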

Q: With CC1=CCC(C(=O)/N=C2\CC=C(S(=O)(=O)O)c3cc(S(=O)(=O)O)cc(S(=O)(=O)O)c32)=C/C1=N/C(=O)C1=CC=C/C(=N\C(=O)/N=C2\C=CC=C(C(=O)/N=C3/CC(C(=O)/N=C4\CC=C(S(=O)(=O)O)c5cc(S(=O)(=O)O)cc(S(=O)(=O)O)c54)=CC=C3C)C2)C1 as the compound, how does the Activity read?
A: Active
